# Test results as given in ChEMBL document CHEMBL1123026, “Preparation and antiarthritic and analgesic activity of 4,5-diaryl-2-(substituted thio)-1H-imidazoles and their sulfoxides and sulfones” (1985).
# Tests used:
# Format in all cases: functional
# Mus musculus [1] = test: Effective dose by mouse phenyl-p-benzoquinone writhing (PQW)assay after peroral administration; activity value ranges from (2.3-15.7); details: po
# Method in brief: (§1)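 Fasted (17-21 h) female white mice, 5-20 per double-blind test, dosed orally with compound suspended in 1% methylcellulose. 0.20 mL aqueous 0.01% phenyl-p-benzoquinone given i.p. 6 min before a 10-min observation for stretching/writhing. ED50 (dose protecting 50% of mice) calculated by the moving-average method.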
# Mus musculus [2] = test: Effective dose by mouse phenyl-p-benzoquinone writhing (PQW)assay after peroral administration; activity value ranges from (1.9-10.1); details: po; method in brief: as §1
# Mus musculus [3] = test: Effective dose by mouse phenyl-p-benzoquinone writhing (PQW)assay after peroral administration; activity value ranges from (2.8-10.9); details: po; method in brief: as §1
# Rattus norvegicus [4] = test: Effective dose determined against rat adjuvant arthritis after peroral administration; details: po
# Method in brief: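 Male Lewis rats (130-150 g) given 0.1 mL Mycobacterium butyricum adjuvant (5 mg/mL in mineral oil) s.c. into the right hind paw; arthritis developed for 2 weeks. Groups of 10 matched for severity were dosed orally by gavage in PVA-acacia vehicle (10 mL/kg) for 7 days. Uninjected left paw volume was measured the day after the last dose. Percent decrease was calculated vs arthritic and nonarthritic controls. ED50 was read from a visually fitted semilog dose-response line.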
# Mus musculus [5] = test: Effective dose by mouse phenyl-p-benzoquinone writhing (PQW)assay after peroral administration; activity value ranges from (3.1 - 39.5); details: po; method in brief: as §1
# Mus musculus [6] = test: Effective dose by mouse phenyl-p-benzoquinone writhing (PQW)assay after peroral administration; activity value ranges from (0.028-0.065); details: po
# Mus musculus [7] = test: Effective dose determined by mouse phenyl-p-benzoquinone writhing (PQW) assay after peroral administration; details: po; method in brief: as §1
# Rattus norvegicus [8] = test: Decrease in paw volume by the effect of compound at a dose of 75 mg/kg, highest dose (75 mg/kg)
# Method in brief: (§2)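 Male Lewis rats (130-150 g) got 0.1 mL adjuvant (heat-killed Mycobacterium butyricum, 5 mg/mL in mineral oil) subplantar in the right hind paw and were left 2 weeks. Groups of 10 matched for severity were dosed orally by gavage (PVA-acacia vehicle, 10 mL/kg) for 7 days. Uninjected left hind paw volume was read the next day. % decrease = (arthritic control − treated)/(arthritic − nonarthritic control) × 100; Student's t-test.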
# Mus musculus [9] = test: Effective dose by mouse phenyl-p-benzoquinone writhing (PQW)assay after peroral administration; 6.5-42.8; details: po
# Mus musculus [10] = test: Effective dose by mouse phenyl-p-benzoquinone writhing (PQW)assay after peroral administration; 14.9-77.8; details: po
# Mus musculus [11] = test: Effective dose by mouse phenyl-p-benzoquinone writhing (PQW)assay after peroral administration; 5.3-45.9; details: po
# Rattus norvegicus [12] = test: Decrease in paw volume by the effect of compound at a dose of 1 mg/kg; method in brief: as §2
# Mus musculus [13] = test: Effective dose by mouse phenyl-p-benzoquinone writhing (PQW)assay after peroral administration; activity value ranges from (25.5-94.1); details: po; method in brief: as §1
# Mus musculus [14] = test: Effective dose by mouse phenyl-p-benzoquinone writhing (PQW)assay after peroral administration; activity value ranges from (6.0 - 18.0); details: po; method in brief: as §1
# Rattus norvegicus [15] = test: Decrease in paw volume was evaluated at dose 10 mg/kg; method in brief: as §2
# Mus musculus [16] = test: Effective dose against mouse phenyl-p-benzoquinone writhing (PQW)assay, peroral administration; activity value ranges from (21.9-110); details: po
# Mus musculus [17] = test: Effective dose by mouse phenyl-p-benzoquinone writhing (PQW)assay after peroral administration; 51.5-243; details: po
# Mus musculus [18] = test: Effective dose by mouse phenyl-p-benzoquinone writhing (PQW)assay after peroral administration; activity value ranges from (15.7 - 101.9); details: po; method in brief: as §1
# Mus musculus [19] = test: Effective dose by mouse phenyl-p-benzoquinone writhing (PQW)assay after peroral administration; 16.6-69.5; details: po
# Mus musculus [20] = test: Effective dose by mouse phenyl-p-benzoquinone writhing (PQW)assay after peroral administration; activity value ranges from (8.6 - 78.6); details: po; method in brief: as §1
# Rattus norvegicus [21] = test: Decrease in paw volume by the effect of compound at a dose of 10 mg/kg; method in brief: as §2
# Mus musculus [22] = test: Effective dose by mouse phenyl-p-benzoquinone writhing (PQW)assay after peroral administration; activity value ranges from (10.9-125.8); details: po; method in brief: as §1
# Mus musculus [23] = test: Effective dose by mouse phenyl-p-benzoquinone writhing (PQW)assay after peroral administration; 26.7-130; details: po
# Mus musculus [24] = test: Effective dose by mouse phenyl-p-benzoquinone writhing (PQW)assay after peroral administration; 0.16-0.57; details: po
# Mus musculus [25] = test: Effective dose by mouse phenyl-p-benzoquinone writhing (PQW)assay after peroral administration; activity value ranges from (5.9 - 17.1); details: po; method in brief: as §1
# Mus musculus [26] = test: Effective dose by mouse phenyl-p-benzoquinone writhing (PQW)assay after peroral administration; activity value ranges from (22.9 - 118); details: po; method in brief: as §1
# Mus musculus [27] = test: Effective dose by mouse phenyl-p-benzoquinone writhing (PQW)assay after peroral administration; activity value ranges from (2.7-11.8); details: po; method in brief: as §1
# Mus musculus [28] = test: Effective dose by mouse phenyl-p-benzoquinone writhing (PQW)assay after peroral administration; activity value ranges from (0.48-1.53); details: po
# Mus musculus [29] = test: Effective dose by mouse phenyl-p-benzoquinone writhing (PQW)assay after peroral administration; activity value ranges from (0.05-0.27); details: po
# Mus musculus [30] = test: Effective dose by mouse phenyl-p-benzoquinone writhing (PQW)assay after peroral administration; 27.2-42.9; details: po
smiles,measurement,setting,value
O=S(=O)(c1nc(-c2ccccc2)c(-c2ccccc2)[nH]1)C(F)F,ED50,Mus musculus [1],6 mg/kg
O=S(=O)(c1nc(-c2ccccc2Cl)c(-c2ccccc2Cl)[nH]1)C(F)(F)C(F)F,ED50,Mus musculus [2],4.4 mg/kg
Cc1ccc(-c2[nH]c(S(=O)(=O)C(F)(F)C(F)F)nc2-c2ccccc2)cc1,ED50,Mus musculus [3],5.5 mg/kg
same,ED50,Rattus norvegicus [4],0.8 mg/kg
[O-][S+](c1nc(-c2ccc(Cl)cc2)c(-c2ccc(Cl)cc2)[nH]1)C(F)(F)C(F)F (stereo not drawn),ED50,Mus musculus [5],11 mg/kg
same,ED50,Rattus norvegicus [4],0.22 mg/kg
COc1ccc(-c2nc(S(=O)(=O)C(F)(F)F)[nH]c2-c2ccc(OC)cc2)cc1,ED50,Mus musculus [6],0.043 mg/kg
CC[S+]([O-])c1nc(-c2ccccc2)c(-c2ccccc2)[nH]1 (stereo not drawn),ED50,Mus musculus [7],> 130 mg/kg
same,Decrease,Rattus norvegicus [8],44%
COc1ccc(-c2nc(S(=O)(=O)C(F)(F)C(F)I)[nH]c2-c2ccc(OC)cc2)cc1 (stereo not drawn),ED50,Mus musculus [9],16.7 mg/kg
same,ED50,Rattus norvegicus [4],5 mg/kg
C=CSc1nc(-c2ccc(OC)cc2)c(-c2ccc(OC)cc2)[nH]1,ED50,Mus musculus [10],34 mg/kg
same,ED50,Rattus norvegicus [4],12 mg/kg
Fc1ccc(-c2nc(SC(F)(F)F)[nH]c2-c2ccc(F)cc2)cc1,ED50,Mus musculus [11],15.6 mg/kg
same,ED50,Rattus norvegicus [4],0.035 mg/kg
Cc1ccc(-c2[nH]c(S(=O)(=O)C(F)(F)C(F)F)nc2-c2cccc(Cl)c2)cc1,Decrease,Rattus norvegicus [12],36%
same,ED50,Mus musculus [13],49 mg/kg
O=S(=O)(CC(F)(F)F)c1nc(-c2ccccc2)c(-c2ccccc2)[nH]1,ED50,Mus musculus [14],10.4 mg/kg
same,ED50,Rattus norvegicus [4],15 mg/kg
CCOc1ccc(-c2[nH]c(SC(F)(F)C(F)F)nc2-c2ccccc2)cc1,ED50,Mus musculus [7],> 130 mg/kg
same,Decrease,Rattus norvegicus [15],32%
C[S+]([O-])c1nc(-c2ccc(Cl)cc2)c(-c2ccc(Cl)cc2)[nH]1 (stereo not drawn),ED50,Rattus norvegicus [4],2.5 mg/kg
same,ED50,Mus musculus [16],49 mg/kg
COc1ccc(-c2nc(SC(F)F)[nH]c2-c2ccc(OC)cc2)cc1,ED50,Mus musculus [17],112 mg/kg
CCCS(=O)(=O)c1nc(-c2ccc(OC)cc2)c(-c2ccc(OC)cc2)[nH]1,ED50,Mus musculus [18],40 mg/kg
same,ED50,Rattus norvegicus [4],9.5 mg/kg
CN(C)c1ccc(-c2[nH]c(SC(F)(F)C(F)F)nc2-c2ccccc2)cc1,ED50,Mus musculus [19],34 mg/kg
same,ED50,Rattus norvegicus [4],3 mg/kg
COc1ccc(-c2nc(S(=O)(=O)CC(C)=O)[nH]c2-c2ccc(OC)cc2)cc1,ED50,Mus musculus [20],26 mg/kg
same,ED50,Rattus norvegicus [4],20 mg/kg
CS(=O)(=O)c1nc(-c2cccc(Cl)c2)c(-c2ccccc2)[nH]1,ED50,Mus musculus [7],> 130 mg/kg
same,Decrease,Rattus norvegicus [21],55%
COc1ccc(-c2nc([S+]([O-])C(F)(F)F)[nH]c2-c2ccc(OC)cc2)cc1 (stereo not drawn),ED50,Mus musculus [22],37 mg/kg
same,ED50,Rattus norvegicus [4],3 mg/kg
COc1ccc(-c2nc(SC(F)(F)C(F)Br)[nH]c2-c2ccc(OC)cc2)cc1 (stereo not drawn),ED50,Rattus norvegicus [4],10 mg/kg
same,ED50,Mus musculus [23],59 mg/kg
COc1ccc(-c2nc(S(=O)(=O)C(F)(F)C(F)Br)[nH]c2-c2ccc(OC)cc2)cc1 (stereo not drawn),ED50,Mus musculus [24],0.3 mg/kg
O=S(=O)(CC(F)(F)F)c1nc(-c2ccc(Cl)cc2)c(-c2ccc(Cl)cc2)[nH]1,ED50,Mus musculus [25],10 mg/kg
same,ED50,Rattus norvegicus [4],10 mg/kg
[O-][S+](c1nc(-c2ccc(Cl)c(Cl)c2)c(-c2ccccc2)[nH]1)C(F)(F)C(F)F (stereo not drawn),ED50,Mus musculus [26],52 mg/kg
same,ED50,Rattus norvegicus [4],0.45 mg/kg
O=S(=O)(c1nc(-c2ccccc2)c(-c2ccccc2)[nH]1)C(F)(F)CF,ED50,Mus musculus [27],5.6 mg/kg
same,ED50,Rattus norvegicus [4],0.14 mg/kg
O=S(=O)(c1nc(-c2ccc(F)cc2)c(-c2ccccc2)[nH]1)C(F)(F)C(F)F,ED50,Mus musculus [28],0.86 mg/kg
same,ED50,Rattus norvegicus [4],0.03 mg/kg
COc1ccc(-c2[nH]c(S(=O)(=O)C(F)(F)F)nc2-c2ccc(F)cc2)cc1,ED50,Mus musculus [29],0.12 mg/kg
O=S(=O)(c1nc(-c2ccccc2)c(-c2ccccc2)[nH]1)C(F)(F)C(Cl)Cl,ED50,Mus musculus [30],34.2 mg/kg
same,ED50,Rattus norvegicus [4],1.7 mg/kg
